Measured values: ChEMBL document CHEMBL2331230, “Synthesis, anticancer and antioxidant activities of 2,4,5-trimethoxy chalcones and analogues from asaronaldehyde: structure-activity relationship” (Eur J Med Chem, 2013)
≈ marks a conversion by molar mass, not a printed value.

Legend:
HeLa = assay: Cytotoxicity against human HeLa cells assessed as growth inhibition after 72 hrs by MTT assay; assay type: functional, cell-based
In short: (§1)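 Cells grown in DMEM with 10% FBS, seeded at 10,000 per well, and treated after 24 h with a concentration series ending at […]; pristimerin as positive control. After 72 h, MTT (5 mg/ml) added for 3 h. Formazan dissolved in DMSO, read at 570 nm. IC50 is the concentration giving 50% growth inhibition; mean ± S.D. of three tests in triplicate.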

[1] = Antioxidant activity in rat erythrocytes assessed as inhibition of phenyl hydrazine-induced haemolysis after 1 hr; assay type: functional, cell-based; details: erythrocyte
In short: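 20% PCV erythrocyte suspension made from rat blood. Samples at various concentrations combined with 0.5 mM phenyl hydrazine and erythrocyte suspension in phosphate buffered saline (3 ml total). Incubated 37 °C for 1 h, centrifuged 1000 g for 10 min, supernatant absorbance at 540 nm. α-Tocopherol as positive control.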

[2] = Antioxidant activity assessed as nitric oxide scavenging activity after 2.5 hrs by Griess assay; assay type: functional
In short: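 Sodium nitroprusside, 10 mM in phosphate saline buffer pH 7.4, added to samples at various concentrations and held 2.5 h at room temperature. Nitrite detected with Griess reagent at 546 nm against a blank. Inhibition (%) = (1 − A1/A0)×100, with A0 the control. Ascorbic acid as standard. Means of triplicates from three independent experiments.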

MCF7 = assay: Cytotoxicity against human MCF7 cells assessed as growth inhibition after 72 hrs by MTT assay; assay type: functional, cell-based; details: MCF7, 72 h; in short: as §1
[3] = tested on: Radical scavenging activity; assay: Antioxidant activity assessed as DPPH free radical scavenging activity after 15 mins by spectrophotometric analysis; assay type: functional
In short: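 Test samples at several concentrations mixed with stock DPPH (final concentration not stated), made up to 3 ml in methanol, incubated 15 min. Absorbance at 517 nm read against a sample-free blank. Ascorbic acid at various concentrations as standard. Values are means of triplicates from three independent experiments.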

SW982 = assay: Cytotoxicity against human SW982 cells assessed as growth inhibition after 72 hrs by MTT assay; assay type: functional, cell-based; details: SW982, 72 h; in short: as §1

Structure (SMILES)	IC50 (HeLa) [µM]	IC50 [1] [µg/mL]	IC50 [2] [µg/mL]	IC50 (MCF7) [µM]	IC50 [3] [µg/mL]	IC50 (SW982) [µM]
COc1cc(OC)c(OC)cc1/C=C/C(=O)c1ccc(Cl)cc1	36.5	2.298 (≈ 6.91 µM)	2.014 (≈ 6.05 µM)	29.5	4.593 (≈ 13.8 µM)	58.5
COc1ccc(C(=O)/C=C/c2cc(OC)c(OC)cc2OC)cc1	37.6	2.178 (≈ 6.63 µM)	2.07 (≈ 6.3 µM)	33.9	4.394 (≈ 13.4 µM)	60.5
COc1cc(OC)c(OC)cc1/C=C/C(=O)c1ccc([N+](=O)[O-])cc1	> 150	2.337 (≈ 6.81 µM)	1.982 (≈ 5.77 µM)	> 150	4.754 (≈ 13.8 µM)	> 150
COc1cc(OC)c(OC)cc1/C=C/C(=O)c1ccc(Br)cc1	31.7	2.3 (≈ 6.1 µM)	2.224 (≈ 5.9 µM)	18.3	4.318 (≈ 11.4 µM)	38.2
COc1cc(OC)c(OC)cc1/C=C/C(=O)c1ccc(O)cc1		2.285 (≈ 7.27 µM)	2.502 (≈ 7.96 µM)	182	4.293 (≈ 13.7 µM)	155
COc1cc(OC)c(OC)cc1/C=C/C(=O)c1ccc(O)cc1O	37.6	2.373 (≈ 7.18 µM)	2.763 (≈ 8.36 µM)	33.8	4.368 (≈ 13.2 µM)	32.4
COc1cc(OC)c(OC)cc1/C=C/C(=O)c1cc(O)ccc1O	> 150	2.103 (≈ 6.37 µM)	2.444 (≈ 7.4 µM)	> 150	2.653 (≈ 8.03 µM)	> 150
COc1cc(OC)c(C(=O)/C=C/c2cc(OC)c(OC)cc2OC)c(OC)c1	108	2.134 (≈ 5.49 µM)	1.977 (≈ 5.09 µM)	51.4	5.023 (≈ 12.9 µM)	96.5
COc1cc(OC)c(OC)cc1/C=C/C(=O)c1cc(OCc2ccccc2)cc(OCc2ccccc2)c1	26.9	2.167 (≈ 4.24 µM)	2.092 (≈ 4.1 µM)	23.3	5.002 (≈ 9.8 µM)	69.9
COc1cc(OC)c(OC)cc1/C=C/C(=O)c1cc(OC(C)=O)ccc1OC(C)=O	57.9	2.327 (≈ 5.62 µM)	2.37 (≈ 5.72 µM)	63.7	4.65 (≈ 11.2 µM)	78.5
COc1cc(OC)c(-c2cc(=O)c3ccc(O)cc3o2)cc1OC	> 150	2.147 (≈ 6.54 µM)	2.273 (≈ 6.92 µM)	> 150	4.808 (≈ 14.6 µM)	> 150
COc1cc(OC)c(-c2cc(=O)c3cc(O)ccc3o2)cc1OC	> 150	2.141 (≈ 6.52 µM)	2.142 (≈ 6.52 µM)	> 150	4.487 (≈ 13.7 µM)	> 150
COc1cc(OC)c(-c2cc(=O)c3cc(Cl)ccc3o2)cc1OC	> 150	2.125 (≈ 6.13 µM)	2.145 (≈ 6.19 µM)	> 150	4.973 (≈ 14.3 µM)	> 150
COc1cc(OC)c(-c2oc3ccc(Cl)cc3c(=O)c2O)cc1OC	> 150	2.144 (≈ 5.91 µM)	2.106 (≈ 5.81 µM)	> 150	4.68 (≈ 12.9 µM)	> 150
COc1cc(OC)c(-c2oc3ccc(O)cc3c(=O)c2O)cc1OC	> 150	2.154 (≈ 6.26 µM)	2.33 (≈ 6.77 µM)	> 150	4.496 (≈ 13.1 µM)	> 150
COc1cc(OC)c(C2CC(=O)c3cc(O)ccc3O2)cc1OC (stereo not drawn)	> 150	2.14 (≈ 6.48 µM)	2.434 (≈ 7.37 µM)	> 150	4.566 (≈ 13.8 µM)	> 150
COc1cc(OC)c(OC)cc1/C=C/C(=O)c1ccc(C)cc1	42.2	2.236 (≈ 7.16 µM)	2.181 (≈ 6.98 µM)	33	4.325 (≈ 13.8 µM)	81.1
COc1cc(OC)c(OC)cc1/C=C/C(=O)c1ccccc1	> 150	2.225 (≈ 7.46 µM)	2.012 (≈ 6.74 µM)	> 150	4.506 (≈ 15.1 µM)	> 150
COc1cc(OC)c(OC)cc1/C=C/C(=O)c1ccc(F)cc1	28.6	2.216 (≈ 7.01 µM)	1.963 (≈ 6.21 µM)	30	4.71 (≈ 14.9 µM)	32.5
COc1cc(OC)c(OC)cc1/C=C/C(=O)c1ccc(N2CCOCC2)cc1	> 150	2.121 (≈ 5.53 µM)	2.078 (≈ 5.42 µM)	> 150	4.269 (≈ 11.1 µM)	> 150
COc1cc(OC)c(OC)cc1/C=C/C(=O)c1ccc(-n2ccnc2)cc1	> 150	2.481 (≈ 6.81 µM)	1.972 (≈ 5.41 µM)	> 150	4.757 (≈ 13.1 µM)	> 150
COc1cc(OC)c(OC)cc1/C=C/C(=O)c1ccc(Cl)c([N+](=O)[O-])c1	16.5	2.151 (≈ 5.69 µM)	1.99 (≈ 5.27 µM)	16.4	4.472 (≈ 11.8 µM)	20.6
COc1cc(OC)c(OC)cc1/C=C/C(=O)c1cc(Cl)ccc1O	> 150	2.233 (≈ 6.4 µM)	2.32 (≈ 6.65 µM)	> 150	5.073 (≈ 14.5 µM)	> 150
COc1cc(C(=O)/C=C/c2cc(OC)c(OC)cc2OC)ccc1O	> 150	2.163 (≈ 6.28 µM)	2.462 (≈ 7.15 µM)	95.5	4.31 (≈ 12.5 µM)	> 150
COc1cc(OC)c(OC)cc1/C=C/C(=O)c1cccc(C(F)(F)F)c1	> 150	2.302 (≈ 6.28 µM)	2.085 (≈ 5.69 µM)	> 150	5.153 (≈ 14.1 µM)	> 150
Cc1c(C)c2c(c(C)c1O)CC[C@@](C)(CCC[C@H](C)CCC[C@H](C)CCCC(C)C)O2 [ALPHA-TOCOPHEROL]		3.658 (≈ 8.49 µM)				
O=C1O[C@H]([C@@H](O)CO)C(O)=C1O [ASCORBIC ACID]			2.632 (≈ 14.9 µM)		3.039 (≈ 17.3 µM)	
CC=Cc1cc(OC)c(OC)cc1OC [CIS-ASARONE]	126			129		> 150
COC(=O)[C@]1(C)CC[C@]2(C)CC[C@]3(C)C4=CC=C5C(=CC(=O)C(O)=C5C)[C@]4(C)CC[C@@]3(C)[C@@H]2C1 [PRISTIMERIN]	3.42			0.87		1.28
